pIC50: −log10 of the molar value.
Key:
[1] = target: Kynurenine 3-monooxygenase (Rattus norvegicus) (UniProt O88867); experiment: Inhibition of Kynurenine-3-hydroxylase enzyme isolated from the rat liver at 10 uM
[2] = target: Kynurenine 3-monooxygenase (Rattus norvegicus, UniProt O88867); experiment: Inhibition of Kynurenine-3-hydroxylase enzyme isolated from the rat liver
Outline: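 Enzyme source: P2 mitochondrial pellet from rat liver, resuspended in 0.32 M sucrose. Activity measured as ³HOH release from 3-[³H]-L-kynurenine at its K_m concentration, 37 °C, under conditions linear with time and enzyme protein. Five inhibitor concentrations tested. IC50 taken as the mean of at least 2 experiments run in duplicate, with variation <20%.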

Kynurenine 3-monooxygenase (Rattus norvegicus), sequence (O88867 whole entry, looked up): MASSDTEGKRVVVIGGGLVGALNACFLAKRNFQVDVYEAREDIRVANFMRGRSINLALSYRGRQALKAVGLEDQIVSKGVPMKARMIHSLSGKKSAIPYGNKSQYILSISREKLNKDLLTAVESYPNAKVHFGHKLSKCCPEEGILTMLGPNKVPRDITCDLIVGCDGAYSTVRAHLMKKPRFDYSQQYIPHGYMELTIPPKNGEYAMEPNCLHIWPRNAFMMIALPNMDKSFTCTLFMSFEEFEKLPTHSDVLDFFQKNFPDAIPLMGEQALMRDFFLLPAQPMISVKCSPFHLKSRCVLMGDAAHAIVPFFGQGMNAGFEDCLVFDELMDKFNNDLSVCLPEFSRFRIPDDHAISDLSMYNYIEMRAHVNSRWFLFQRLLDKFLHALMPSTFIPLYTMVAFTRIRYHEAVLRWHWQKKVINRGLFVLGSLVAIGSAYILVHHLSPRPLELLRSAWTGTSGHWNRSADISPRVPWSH
Kynurenine 3-monooxygenase, sequence (O88867 whole entry): as the sequence (O88867 whole entry, looked up) above

| inhibition [1] [%] | pIC50 [2] | Compound |
| --- | --- | --- |
| – | 5.82 | N/C(=C\C(=O)c1ccc(F)c(F)c1)C(=O)O |
| 1 | – | COC(=O)C(=O)/C=C(\O)c1ccccc1[N+](=O)[O-] |
| 0 | – | COC(=O)C(=N)/C=C(\O)c1cccc(F)c1 |
| 24 | – | O=C(O)C(=O)/C=C(\O)c1ccccc1[N+](=O)[O-] |
| – | 5.10 | NC(CC(=O)c1cccc([N+](=O)[O-])c1)C(=O)O (racemic) |
| – | 6.49 | O=C(O)C(=O)/C=C(\O)c1cccc(Cl)c1 |
| – | 5.59 | COC(=O)C(=O)/C=C(\O)c1ccc(F)c(Cl)c1 |
| – | 6.24 | O=C(O)C(=O)/C=C(\O)c1cccc(F)c1 |
| – | 6.92 | O=C(O)C(=O)/C=C(\O)c1ccc(F)c(F)c1 |
| 12 | – | COC(=O)C(=O)/C=C(/O)c1ccc(C)cc1 |
| – | 5.72 | COC(=O)C(=O)/C=C(\O)c1ccc(Cl)c(Cl)c1 |
| – | 6.57 | O=C(O)C(=O)/C=C(\O)c1ccc(F)c(Cl)c1 |
| 33 | – | N/C(=C\C(=O)c1ccc(Cl)cc1)C(=O)O |
| 31 | – | COC(=O)C(=N)/C=C(\O)c1ccccc1Cl |
| 0 | – | O=C(O)C(=O)/C=C(\O)c1ccccc1 |
| – | 5.52 | O=C(O)C(=O)/C=C(\O)c1ccc(Cl)cc1 |
| – | 5.70 | O=C(O)C(=O)/C=C(\O)c1ccc(Cl)c([N+](=O)[O-])c1 |
| 38 | – | COC(=O)C(=O)/C=C(\O)c1ccc(Cl)cc1 |
| 4 | – | COC(=O)C(=N)/C=C(\O)c1ccc(C)cc1 |
| – | 5.62 | N/C(=C\C(=O)c1cccc(Cl)c1)C(=O)O |
| 41 | – | N/C(=C\C(=O)c1ccc(F)cc1)C(=O)O |
| 33 | – | O=C(O)C(=O)/C=C(\O)c1ccccc1Cl |
| – | 5.77 | Cc1cc(/C(O)=C/C(=O)C(=O)O)ccc1Cl |
| 0 | – | COC(=O)C(=N)/C=C(\O)c1ccc(Cl)c(C)c1 |
| – | 4.95 | COC(=O)C(=O)/C=C(\O)c1ccc(Cl)c([N+](=O)[O-])c1 |
| 31 | – | COC(=O)C(=O)/C=C(\O)c1ccccc1Cl |
| – | 5.80 | COC(=O)C(=O)/C=C(\O)c1cccc(F)c1 |

Continued, molecule first:

| Compound | inhibition [1] [%] | pIC50 [2] |
| --- | --- | --- |
| COC(=O)C(=N)/C=C(\O)c1ccccc1 | 3 | – |
| COC(=O)C(=N)/C=C(\O)c1cccc(Cl)c1Cl | 33 | – |
| COC(=O)C(=N)/C=C(\O)c1cccc(Cl)c1 | – | 5.10 |
| COC(=O)C(=N)/C=C(\O)c1ccc(F)c(Cl)c1 | 4 | – |
| COC(=O)C(=O)/C=C(\O)c1ccc(F)c(F)c1 | – | 5.48 |
| COC(=O)C(=N)/C=C(\O)c1ccc(Cl)c(Cl)c1 | 37 | – |
| COC(=O)C(=O)/C=C(\O)c1cccc(Cl)c1Cl | 14 | – |
| N/C(=C\C(=O)c1ccccc1Cl)C(=O)O | 19 | – |
| COC(=O)C(=N)/C=C(\O)c1cccc(Br)c1 | 0 | – |
| COC(=O)C(=O)/C=C(\O)c1ccc(Br)cc1 | – | 5.72 |
| O=C(O)C(=O)/C=C(\O)c1cccc(Cl)c1Cl | 33 | – |
| N/C(=C\C(=O)c1ccccc1)C(=O)O | 17 | – |
| N/C(=C\C(=O)c1ccc(Cl)c(Cl)c1)C(=O)O | – | 6.00 |
| COC(=O)C(=O)/C=C(\O)c1ccccc1 | 23 | – |
| COC(=O)C(=O)/C=C(\O)c1cccc(Cl)c1 | – | 5.72 |
| N/C(=C\C(=O)c1ccc(F)c(Cl)c1)C(=O)O | – | 6.09 |
| COC(=O)C(=O)/C=C(\O)c1ccc(F)cc1 | 22 | – |
| COC(=O)C(=N)/C=C(\O)c1ccc(Cl)cc1 | 13 | – |
| N[C@@H](CC(=O)c1cccc([N+](=O)[O-])c1)C(=O)O | – | 5.40 |
| COC(=O)C(=N)/C=C(\O)c1ccc(F)c(F)c1 | – | 5.44 |
| COC(=O)C(=O)/C=C(\O)c1cccc(Br)c1 | – | 5.68 |
| O=C(O)C(=O)/C=C(\O)c1cccc(Br)c1 | – | 5.77 |
| COC(=O)C(=N)/C=C(\O)c1ccc(F)cc1 | 1 | – |
| N/C(=C\C(=O)c1cccc(Cl)c1Cl)C(=O)O | 32 | – |
| COC(=O)C(=O)/C=C(\O)c1ccc(Cl)c(C)c1 | – | 5.31 |
| COC(=O)C(=O)/C=C(\O)c1cccc(F)c1F | – | 5.09 |
| COC(=O)C(=N)/C=C(\O)c1ccc(Br)cc1 | 0 | – |
